Pf Dd2 growth = P. falciparum Dd2 growth inhibitors, primary screen, SYBR Green fluorescence, single dose replicates | AID 1159554, 2015 | activity change, % at 10 µM | 72 h; stronger effect = lower value | actives 2.3% (n = 94,000); in the data active = activity change below about -80%; inconclusive = no clear call, values can overlap the other calls
T cruzi growth-1 = T. cruzi intracellular proliferation inhibitors, primary screen, cell-based, beta-gal Tulahuen parasites, NIH3T3 host, luminescence | AID 624255, 2012 | T. cruzi beta-gal in NIH3T3, GalScreen luminescence, 90 h | actives 5.9% (n = 77,000) | inhibition, % at 8.34 µM;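 active = mean inhibition above about 93%, with at least 55% of replicates each passing it, limit read from the data, passing the limit was not always enough; inconclusive = only one of those two conditions holds; inactive = neither condition holds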
GASC1 inh = inhibitors of GASC-1 (KDM4C) histone demethylase, primary screen, biochemical, single concentration HTS; GST-KDM4C 2-372, H3K9me3 peptide, LANCE TR-FRET; Lysine-specific demethylase 4C (Homo sapiens), Q9H3R0; inhibition, % at 12.5 µM; actives 0.15% (n = 96,000);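 active = mean replicate inhibition above about 25%, with at least 55% of replicates also reaching it, limit read from the data, passing the limit was not always enough; inconclusive = only one of those two conditions met; inactive = neither condition met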
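Compound: one test concentration per compound; Material: GST-GASC-1 enzyme fragment 2-372; Amount: GASC-1 enzyme at 10 nM final in reaction; Also added: H3K9me3 peptide substrate, Fe(II), 2-oxoglutarate; Technique: LANCE TR-FRET; Times: 30 min demethylation and 1 h detection at room temperature.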
IDH1 R132H inh = inhibitors of IDH1 R132H reductase, primary screen, biochemical, plate reader, single point. actives 0.18% (n = 70,000). inhibition, % at 10 µM. diaphorase/resazurin fluorescence, 60 min. Isocitrate dehydrogenase [NADP] cytoplasmic (Homo sapiens), O75874; in the data active = inhibition above about 34%; inconclusive = no clear call, values can overlap the other calls; inactive = below about 11%
Target sequence (O75874 whole entry R132H): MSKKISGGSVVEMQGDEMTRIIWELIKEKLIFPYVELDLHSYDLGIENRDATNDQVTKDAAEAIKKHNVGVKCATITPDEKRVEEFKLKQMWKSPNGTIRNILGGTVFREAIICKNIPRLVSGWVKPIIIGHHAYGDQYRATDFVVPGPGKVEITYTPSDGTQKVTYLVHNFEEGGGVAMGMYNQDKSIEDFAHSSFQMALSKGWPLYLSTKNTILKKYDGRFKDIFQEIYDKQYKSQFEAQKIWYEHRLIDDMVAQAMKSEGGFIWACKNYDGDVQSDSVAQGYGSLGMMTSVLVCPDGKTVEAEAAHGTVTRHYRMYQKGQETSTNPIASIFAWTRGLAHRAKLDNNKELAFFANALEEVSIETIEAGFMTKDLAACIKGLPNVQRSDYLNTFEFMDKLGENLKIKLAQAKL
T cruzi growth-2 = T. cruzi intracellular proliferation inhibitors, confirmation, cell-based, NIH3T3 host, beta-gal parasite, luminescence, cherry-pick; shares compounds with T cruzi growth-1; actives 72% (n = 5,600); T. cruzi beta-gal in NIH3T3, GalScreen luminescence, 90 h; inhibition, % at 8.35 µM; AID 651739, 2012;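 active = mean replicate inhibition above about 95% and at least 55% of replicates individually reaching it, limit read from the data; inconclusive = only one of the two criteria is met; inactive = neither criterion is met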
T cruzi growth-3 = inhibitors of intracellular T. cruzi replication, confirmation, NIH3T3 host cells, beta-gal parasites, cherry-pick, set 2; inhibition, % at 2.09 µM; T. cruzi beta-gal in NIH3T3, GalScreen luminescence, 90 h; shares compounds with T cruzi growth-1; actives 21% (n = 5,600);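 active = mean inhibition above about 95%, with at least 55% of replicates also reaching it, limit read from the data; inconclusive = meets just one of the two conditions; inactive = meets neither condition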
NIH3T3 tox = cytotoxicity in mouse NIH/3T3 fibroblasts, confirmation, cytotoxicity control for T. cruzi proliferation inhibitor project, cell-based, cherry-pick, single point; shares compounds with T cruzi growth-1; NIH/3T3 viability, CellTiter-Glo ATP luminescence, 90 h; cytotoxicity (signal decrease), % at 8.35 µM; actives 14% (n = 5,600); AID 651742, 2012;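 active = mean signal decrease across replicates above about 35% based on untreated-well scatter, with enough replicates individually passing, limit read from the data; inconclusive = no rule stated though some were filed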
3T3 cytotox 2 = NIH/3T3 fibroblast cytotoxicity, confirmation, cytotoxicity control, cell-based, cherry-pick, single point, set 2. shares compounds with T cruzi growth-1. NIH/3T3 viability, CellTiter-Glo ATP luminescence, 90 h. inhibition, % at 24.9 µM. actives 56% (n = 5,600);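 active = mean loss of cell viability signal at or above a set limit, and enough replicates individually reaching it; inconclusive = meets only the mean limit or only the replicate share; inactive = meets neither condition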
Large screens that a line does not name were inactive (follow-up assays come after a bar, where shown). Rows were chosen to be rich in hits. Some 5.8% of all compounds tested hit in one or more screens of this group.

CO[C@H]1CN(C)C(=O)c2cc(NC(=O)C3CC3)ccc2OC[C@H](C)N(Cc2cc(F)ccc2F)C[C@@H]1C	T cruzi growth-1 97 | T cruzi growth-2 108 | T cruzi growth-3 inactive | NIH3T3 tox inactive | 3T3 cytotox 2 45
C[C@@H]1CN([C@H](C)CO)C(=O)c2cccc(NC(=O)Nc3ccccc3)c2O[C@@H]1CN(C)Cc1ccc(C(=O)O)cc1	none (no result: T cruzi growth-1, IDH1 R132H inh)
C[C@@H]1CCCCO[C@H](CN(C)Cc2ccc(Cl)c(Cl)c2)[C@@H](C)CN([C@H](C)CO)C(=O)c2cc(NC(=O)C3CCCCC3)ccc2O1	none (no result: IDH1 R132H inh)
COc1cccc(-c2ccc3c(c2)O[C@H](CN(C)C(=O)C2CCC2)[C@H](C)CN([C@@H](C)CO)S3(=O)=O)c1	T cruzi growth-1 103 | T cruzi growth-2 95 | T cruzi growth-3 inactive | NIH3T3 tox 57 | 3T3 cytotox 2 78
CN1CCN(C(=O)C[C@@H]2C[C@H]3c4cc(NC(=O)C5CCC5)ccc4O[C@H]3[C@H](CO)O2)CC1	none
COc1ccc(-c2ccc3c(c2)O[C@H](CN(C)C(=O)Nc2ccccc2F)[C@@H](C)CN([C@@H](C)CO)S3(=O)=O)cc1	T cruzi growth-1 98 | T cruzi growth-2 108 | T cruzi growth-3 inactive | NIH3T3 tox inactive | 3T3 cytotox 2 58
OC[C@H]1Nc2ccc(-c3cccc(F)c3)cc2[C@H]2[C@@H]1CCN2Cc1ccc(F)cc1	none (no result: IDH1 R132H inh)
COc1ccc(-c2ccc3c(c2)[C@@H]2[C@@H](CCN2C(=O)c2cnccn2)[C@H](CO)N3)cc1	T cruzi growth-1 inconclusive (no result: IDH1 R132H inh) | T cruzi growth-2 111.6 | T cruzi growth-3 inactive | NIH3T3 tox inactive | 3T3 cytotox 2 inactive
C=C[C@@]12COC(=O)C(=C)[C@@H]1[C@@H](O)[C@H](C(=C)C(=O)OC)[C@@H](O)C2	none (no result: Pf Dd2 growth, T cruzi growth-1, GASC1 inh)
O=C(Nc1ccc(F)cc1)N1CCCCN2[C@H](CO)[C@@H](c3ccc(-c4ccccc4F)cc3)[C@H]2C1	T cruzi growth-1 104 (no result: GASC1 inh, IDH1 R132H inh) | T cruzi growth-2 97 | T cruzi growth-3 inconclusive | NIH3T3 tox 58 | 3T3 cytotox 2 105
CCCN(C)C[C@@H]1Oc2cc(C#Cc3ccccc3)ccc2S(=O)(=O)N([C@@H](C)CO)C[C@@H]1C	T cruzi growth-1 111 | T cruzi growth-2 113 | T cruzi growth-3 inactive | NIH3T3 tox inactive | 3T3 cytotox 2 104
N#C[C@@H]1[C@H](c2ccc(C#CCC3CCCC3)cc2)[C@H](CO)N1C(=O)c1ccccn1	Pf Dd2 growth inconclusive (no result: IDH1 R132H inh)
O=C(C[C@H]1CC[C@H]2[C@@H](COC[C@H](O)CN2Cc2ccc(Oc3ccccc3)cc2)O1)N1CCN(c2ccccc2)CC1	T cruzi growth-1 134.4 (no result: IDH1 R132H inh) | T cruzi growth-2 105.4 | T cruzi growth-3 inactive | NIH3T3 tox inactive | 3T3 cytotox 2 38.2
CN1C[C@@H](O)COC[C@@H]2O[C@H](CC(=O)N3CCN(c4ccccc4)CC3)CC[C@H]21	T cruzi growth-1 109.1 (no result: IDH1 R132H inh) | T cruzi growth-2 inactive | T cruzi growth-3 inactive | NIH3T3 tox inactive | 3T3 cytotox 2 inactive
C[C@@H]1CCCCO[C@H](CN(C)CC2CCCCC2)[C@@H](C)CN([C@H](C)CO)C(=O)c2cc(NC(=O)Nc3ccc4c(c3)OCO4)ccc2O1	T cruzi growth-1 97 (no result: IDH1 R132H inh) | T cruzi growth-2 109 | T cruzi growth-3 112 | NIH3T3 tox inactive | 3T3 cytotox 2 83

Compound activity from PubChem BioAssay.
